High-throughput results as filed in PubChem.
Hits are enriched below; roughly 3.7% of the tested compounds scored in any of these assays.
KCNK9 block: blocks the human KCNK9 two-pore domain potassium channel. Q9NPC2. HEK293 KCNK9, FluxOR thallium flux fluorescence; active compounds read low. B-score at 10 µM. hit rate 1.2% among 310,000;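 active means ratio B-score over 3 SD below the library mean, with starting fluorescence within 5 SD of its mean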;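 further: negative B-score means less thallium flux so channel inhibition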
hERG protect: compounds protecting human hERG from proarrhythmic drug block | CHO-hERG, FluxOR thallium flux, dofetilide IC70 present | activation (rescue from dofetilide block), less the hit threshold, % at 10 µM | hit rate 0.51% among 310,000;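 active means activation above the mean of controls blocked by dofetilide plus 5 SD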;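 further: thallium influx through hERG after potassium depolarization seen as dye fluorescence rise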
KCNQ1 act: potentiates or activates the human KCNQ1 potassium channel | P51787 | CHO-K1 KCNQ1, thallium flux FluxOR fluorescence; active compounds read high | B-score at 10 µM | hit rate 0.35% among 310,000 | AID 2648;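 active means fluorescence ratio B-score, a plate-corrected score, at least three library SD, with initial intensity B-score within 5 SD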
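System: Stable KCNQ1 CHO-K1 line | Incubation: 90 min dye loading and 20 min compound exposure, both at room temperature | Measure: Ratio B score | Medium: Assay buffer for compound exposure, DMSO matched across wells | Compound dosing: Single-concentration screen | Probe or stimulus: K+/Tl+ depolarizing stimulus | Measured by: Kinetic FluxOR fluorescence, 10 s baseline plus 110 s post-stimulus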
KCNQ1 block: blocks the human KCNQ1 potassium channel; P51787; CHO-K1 KCNQ1, FluxOR thallium flux fluorescence; active compounds read high; B-score at 10 µM; hit rate 1.3% among 310,000;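 active means compounds whose thallium flux B-score, printed positive for inhibition, exceeds three library SD while starting fluorescence stays within three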;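 further: channel opened by potassium depolarization with thallium stimulus after 20 min compound exposure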
Kir21 block: inhibitors of mouse Kir2.1 inward-rectifier potassium channel. P35561. HEK293-Kir2.1, FluxOR thallium flux fluorescence; active compounds read low. B-score at 10 µM. hit rate 0.85% among 310,000;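 active means fluorescence ratio B-score at or below minus 3 SD of library scores, with starting-brightness B-score within 2 SD, cut at about -4.2 in these data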;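 further: channel flux triggered by added potassium and thallium sulfate stimulus; B-score of peak minus minimum fluorescence over baseline after thallium stimulus; more negative B-score means stronger Kir2.1 block with less thallium influx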
KCNK3 block: human KCNK3 channel inhibition, primary screen. O14649. CHO-KCNK3 thallium flux, FluxOR fluorescence; active compounds read low. B-score at 10 µM. hit rate 0.84% among 340,000. AID 602410;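 active means B-score under library mean minus 4 SD, starting fluorescence ratio at most library mean plus 5 SD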;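 further: more negative B-score means stronger inhibition of thallium flux through KCNK3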
KCNQ1 block val: confirmation of human KCNQ1 potassium channel inhibitors | hit rate 93% among 1,600 | shares compounds with KCNQ1 block | inhibition, % at 10 µM | AID 588353 | KCNQ1 cell line, FluxOR thallium flux fluorescence;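 active means primary screen active, with duplicate mean exceeding buffer control mean plus 3 SD of buffer wells, cut at about 28% in these data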;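 further: 0% = buffer control ratio and 100% = XE991 inhibitor control ratio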
CHO KCNQ1 ctr: KCNQ1 inhibitor counter-screen hit in parental CHO cells; shares compounds with KCNQ1 block; parental CHO-K1, FluxOR thallium flux fluorescence ratio; active compounds read low; zero means no signal rise above baseline; fluorescence ratio (Tl flux) at 10 µM; hit rate 21% among 1,600; AID 588366;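 active means mean of duplicate thallium-flux fluorescence ratios in parental host cells more than 5 SD below the buffer control mean, cut at about 0.38 in these data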;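 further: ratio is peak minus minimum fluorescence divided by baseline fluorescence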
KCNQ1 ephys val: blocks human KCNQ1 current in automated patch clamp. shares compounds with KCNQ1 block. KCNQ1-CHO cells. calls only at 10 µM. hit rate 20% among 490;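 active means KCNQ1 current drop exceeding 3 SD of negative control wells, seen in both duplicate runs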;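 further: steady state current during a 2 s step from -80 to +40 mV; negative values mean current inhibition and positive values mean potentiation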
KCNQ2 inh: selectivity of KCNQ1 inhibitors: inhibition of rat KCNQ2 channel; shares compounds with KCNQ1 block; KCNQ2 cells, FluxOR thallium flux fluorescence; inhibition, % at 10 µM; hit rate 71% among 1,600; AID 651746;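 active means mean percent inhibition of the KCNQ2 thallium signal more than 5 SD above the buffer-only control wells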;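 further: KCNQ2 expressed in CHO cells; 0% = buffer control wells and 100% = XE-991 inhibitor control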
Target sequence (O88943 whole entry, looked up): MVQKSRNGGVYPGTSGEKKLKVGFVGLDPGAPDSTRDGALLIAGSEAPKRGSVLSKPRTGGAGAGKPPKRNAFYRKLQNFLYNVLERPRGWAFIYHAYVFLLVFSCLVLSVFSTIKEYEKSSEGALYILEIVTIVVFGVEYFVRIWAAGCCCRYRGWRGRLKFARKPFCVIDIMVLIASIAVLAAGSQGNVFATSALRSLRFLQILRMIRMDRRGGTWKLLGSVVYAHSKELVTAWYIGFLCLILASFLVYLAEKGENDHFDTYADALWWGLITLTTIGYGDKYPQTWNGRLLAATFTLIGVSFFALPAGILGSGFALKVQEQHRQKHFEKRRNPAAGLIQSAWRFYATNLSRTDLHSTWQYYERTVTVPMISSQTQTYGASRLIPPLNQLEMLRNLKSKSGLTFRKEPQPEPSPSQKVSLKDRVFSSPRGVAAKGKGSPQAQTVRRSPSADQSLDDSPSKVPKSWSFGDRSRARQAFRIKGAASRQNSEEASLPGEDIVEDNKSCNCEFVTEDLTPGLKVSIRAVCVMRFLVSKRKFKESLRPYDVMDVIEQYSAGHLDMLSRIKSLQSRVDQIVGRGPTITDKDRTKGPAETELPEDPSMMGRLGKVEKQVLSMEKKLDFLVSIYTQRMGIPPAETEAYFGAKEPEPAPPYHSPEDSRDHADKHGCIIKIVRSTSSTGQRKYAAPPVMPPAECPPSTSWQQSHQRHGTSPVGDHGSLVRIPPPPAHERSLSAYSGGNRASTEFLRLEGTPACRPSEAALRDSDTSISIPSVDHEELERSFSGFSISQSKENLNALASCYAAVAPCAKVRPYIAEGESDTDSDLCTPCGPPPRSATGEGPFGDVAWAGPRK
KCNQ1 KCNE1 spec: human KCNQ1/KCNE1 inhibition in KCNQ1 specificity screen | hit rate 77% among 1,600 | inhibition, % at 10 µM | KCNQ1/KCNE1 cells, FluxOR thallium flux fluorescence | shares compounds with KCNQ1 block;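 active means mean percent inhibition of duplicate wells above the buffer-only control mean plus 3 SD of those controls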;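 further: 0% = buffer only wells and 100% = XE-991 inhibitor control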
KCNK9 inh conf: confirmation of human KCNK9 potassium channel inhibitors; shares compounds with KCNK9 block; HEK293 KCNK9 cells, FluxOR thallium flux fluorescence; inhibition, % at 10 µM; hit rate 43% among 4,900; AID 492992;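 active means thallium signal inhibited by more than 5 SD of the compound-free buffer control wells, on both duplicate plates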;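 further: 0% = assay buffer control wells without compound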
Kir21 sel: selectivity of KCNK9 modulators against mouse Kir2.1; shares compounds with KCNK9 block; Kir2.1 cells, FluxOR thallium flux fluorescence; inhibition, % at 10 µM; hit rate 4% among 4,900;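 active means thallium signal drop more than 5 SD beyond the mean of the no-compound control wells, seen in both duplicate plates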;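 further: signal is fluorescence rise after thallium addition divided by baseline fluorescence; plate controls were assay buffer only for no effect and full block by chlorpromazine control for full effect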
KCNK9 uninduced: second counter-screen for KCNK9 modulators: effect in non-induced cells; shares compounds with KCNK9 block; non-induced KCNK9-HEK293, FluxOR thallium flux; inhibition, % at 10 µM; hit rate 40% among 4,900; AID 492997;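 active means thallium signal drop beyond 5 SD of the untreated control mean, on both duplicate plates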;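 further: plate controls were buffer only IC0 wells for no effect and SID17386958 at its maximal inhibitory level for full effect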
* marks the source's active call; other numbers are inactive results; i = inactive; . = no result given; + = active, no number.

SMILES | KCNK9 block | hERG protect | KCNQ1 act | KCNQ1 block | Kir21 block | KCNK3 block | KCNQ1 block val | CHO KCNQ1 ctr | KCNQ2 inh | KCNQ1 KCNE1 spec | others
COC(=O)CSC1=NS(=O)(=O)c2ccccc21 | i | -31.0 | i | 8* | -5.81* | i | 100.5* | 0.377* | 97.7%* | 141.0%*
Cc1ccc(SCCN2CCC(NC(=O)OCc3ccccc3)CCC2=O)cc1 (centres undefined) | i | -12.3 | i | i | -1.73 | i | . | . | . | . | KCNK9 inh conf=i;Kir21 sel=i;KCNK9 uninduced=i
O=C(c1ccoc1)N1CCC2(CC1)Oc1ccc(F)cc1C(=O)C21CC(c2ccc(Cl)cc2)=NO1 (centres undefined) | i | -6.0 | i | i | 0.71 | i | . | . | . | .
N#Cc1c(NC(=O)Cn2c(=O)oc3ccccc32)oc(-c2ccccc2)c1-c1ccccc1 | -8.2* | -6.5 | i | 12* | -0.56 | i | 63.5* | 0.449 | i | i | KCNK9 inh conf=i;Kir21 sel=i;KCNK9 uninduced=i
O=C1c2cccc(OCc3ccc(F)cc3)c2CCN1Cc1ccc(F)cc1 | -15.1* | -17.0 | i | 6* | 1.45 | i | 126.0* | 0.414 | 115.0%* | 148.5%* | KCNQ1 ephys val=i;KCNK9 inh conf=66.0%*;Kir21 sel=i;KCNK9 uninduced=i
COC(=O)CSc1nnc(-c2ccccc2OC)o1 | i | -3.6 | i | i | 0.78 | i | . | . | . | .
CCOc1ccccc1NC(=O)C(NCC1CCCCC1)c1ccccc1 (centres undefined) | -8.9* | -29.3 | i | 10* | 2.92 | i | 131.0* | 0.383 | 125.3%* | 155.5%* | KCNQ1 ephys val=i;KCNK9 inh conf=45.5%*;Kir21 sel=i;KCNK9 uninduced=40.5%*
Cc1ccc(OCCCCn2cnc3ccccc32)c(C)c1 | i | -11.0 | i | 9* | -1.14 | i | 115.5* | 0.512 | 74.0%* | 81.5%* | KCNQ1 ephys val=i
CC(=O)n1c2c(c3ccccc31)OC(N)=C(C#N)C2c1ccc(C(C)C)cc1 (centres undefined) | -9.22* | -9.4 | i | 8* | 1.37 | i | 114.5* | 0.381 | 101.3%* | 154.5%* | KCNQ1 ephys val=i;KCNK9 inh conf=33.0%*;Kir21 sel=i;KCNK9 uninduced=37.5%*
Cc1ccccc1C1CCCN(Cc2nc(CC3CC3)no2)C1 (centres undefined) | i | -17.9 | i | i | 0.06 | i | . | . | . | . | KCNK9 inh conf=i;Kir21 sel=i;KCNK9 uninduced=i
Cc1ccccc1CSCc1nc2ccccc2[nH]1 | i | -7.5 | i | i | -0.07 | i | . | . | . | .
Cc1cccc(OCCC(=O)OCC(=O)Nc2c(C)nn(-c3ccccc3)c2C)c1 | i | -19.8 | i | 10* | -0.41 | i | 32.5* | 0.469 | 64.3%* | 35.5%*
CCN(CC(=O)Nc1ccccc1C(F)(F)F)C(=O)CCOc1ccc(C)cc1 | i | -2.0 | i | i | -1.48 | i | . | . | . | .
Cc1ccc(C)c(OCCn2c(=O)c3c(ncn3C3CCCC3)n(Cc3ccccc3)c2=O)c1 | i | -13.0 | i | i | -0.7 | i | . | . | . | . | KCNK9 inh conf=i;Kir21 sel=i;KCNK9 uninduced=i
C#Cc1ccc([C@H]2C=C(C(=O)NCc3ccccc3)O[C@@H](OCc3ccc(CO)cc3)C2)cc1 | i | -6.6 | i | i | -1.19 | i | . | . | . | . | KCNK9 inh conf=i;Kir21 sel=i;KCNK9 uninduced=i
COc1ccc(-c2csc3ncnc(N4CCN(c5ccccc5O)CC4)c23)cc1 | i | -9.3 | i | 8* | 2.79 | i | 0.0 | 0.41 | 110.3%* | i
O=C(CSc1ncnc2c1oc1ccccc12)c1cccs1 | i | -1.7 | i | i | 1.96 | i | . | . | . | .
CC1(C)Cc2c(C#N)c(N3CCN(C(=O)c4ccccc4)CC3)nc(Cc3ccccc3)c2CO1 | i | -9.0 | i | 10* | 1.61 | i | 105.5* | 0.401 | 111.0%* | 128.0%* | KCNQ1 ephys val=i;KCNK9 inh conf=i;Kir21 sel=i;KCNK9 uninduced=i
Cc1ccc(Cn2c(=N)n(CC(O)COc3ccccc3)c3ccccc32)cc1 (centres undefined) | -7.6* | -24.2 | i | 6* | -8.54* | i | 129.5* | 0.48 | 68.0%* | i | KCNQ1 ephys val=i
O=C(CSc1nc(-c2ccc(Cl)cc2)[nH]c(=O)n1)Nc1cccc(Cl)c1 | i | -7.2 | i | 7* | 1.59 | i | 115.5* | 0.485 | i | i | KCNQ1 ephys val=i;KCNK9 inh conf=i;Kir21 sel=i;KCNK9 uninduced=i
Cc1cccc(C)c1OCc1cc(C(=O)N2CCC(c3ccccc3)CC2)no1 | i | -10.4 | i | 9* | -1.47 | i | 119.0* | 0.398 | 110.3%* | 168.0%* | KCNQ1 ephys val=i
N#CCC(=O)Nc1ccc(C(=O)OCC(=O)Nc2ccccc2Sc2ccccc2)cc1 | -9.05* | -5.3 | i | 6* | 2.16 | i | 99.0* | 0.429 | 90.7%* | 153.0%* | KCNQ1 ephys val=+;KCNK9 inh conf=50.5%*;Kir21 sel=i;KCNK9 uninduced=33.5%*
Cc1ccc2c(Cl)c(C)c(N3CCCCC3)nc2n1 | i | -6.0 | i | i | -1.2 | i | . | . | . | . | KCNK9 inh conf=i;Kir21 sel=i;KCNK9 uninduced=i
O=C(COC(=O)c1cc(S(=O)(=O)N2CCOCC2)ccc1Cl)Nc1ccccc1Cl | . | . | . | . | . | i | . | . | . | .
CCOC(=O)C1(CCOc2ccccc2)CCN(Cc2cc(OC)ccc2OC)CC1 | i | -12.4 | i | i | -0.18 | i | . | . | . | . | KCNK9 inh conf=i;Kir21 sel=i;KCNK9 uninduced=i
CCc1c(C#N)c(SCCC(=O)Nc2ccc(C)cc2)nc2c1C(=O)CC(C)(C)C2 | i | -12.4 | i | 7* | 0.04 | i | 93.0* | 0.516 | 83.0%* | 56.5%* | KCNQ1 ephys val=i;KCNK9 inh conf=i;Kir21 sel=i;KCNK9 uninduced=i
CN(C)CC(O)COc1cccc(OCC(O)CN(C)C)c1 (centres undefined) | i | -5.2 | i | i | -0.19 | i | . | . | . | .
CCOc1ccccc1C(=O)OCC(=O)Nc1cc(Cl)ccc1Oc1ccccc1 | -8.12* | -8.9 | i | 8* | 0.17 | i | 87.0* | 0.411 | 76.3%* | 106.5%* | KCNK9 inh conf=32.0%*;Kir21 sel=i;KCNK9 uninduced=39.5%*
CCc1nc(N=C(N)N)nc2ccccc12 | i | -1.9 | i | i | -0.02 | . | . | . | . | .
